# Measured values: the RNAGym collection of RNA variant scans (doi:10.1126/science.aae0568)
# This sample holds only a part of the variants without activity.
# B1: tRNA (parent)
# chain: GUUCCGUUGGCGUAAUGGUAACGCGUCUCCCUCCUAAGGAGAAGACUGCGGGUUCGAGUCCCGUACGGAACG
# Variants of: B1
# Assay: yeast fitness relative to wild type (ratio to wild type); higher = fitter; tRNA-Arg(CCU), competitive growth, 37 C, YPD
# Method in brief: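 A pool of Saccharomyces cerevisiae strains, each with a tRNA-Arg(CCU) gene variant at the native genomic locus, was competed in YPD at 37°C for 24 hours across six parallel replicates. The variants had been chemically synthesised at a 3% per-site mutation rate over 69 sites, and gene amplicons before and after competition were read by 100-nucleotide paired-end sequencing. Darwinian fitness relative to wild type rested on changes in genotype frequencies. Genotypes required ≥ 100 starting reads, and estimates < 0.5 were set to 0.5.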
row,Variant,yeast fitness
1,GUUCCGUUGGCGUAAUGGUCACGGGUCUCCCUCCUAAGGAGAAGACUGCGGGUUCGAGUCCCGUACGGAACG,0.679
2,GUUCCGUUGGCGUAAUGGUCAAGCGUGUCCCUCCUAAGGAGAAGACUGCGCGUUCGAGUCCCGUACGGAACG,≤ 0.5
3,GUUCCGUUGGCGUAAUGGUCAGGCGUCUCCCUCCUAAGGAGAAGACUGCGGGUUCGAGUACCGUACGGAACG,≤ 0.5
4,GUUCCGUUGGCGUAAUGGUCACGCGUCUCCCUCCUAAGGAGUAGACUGCGGGUUCGAGUCCCGUACGGAACG,0.782
5,GUUCCGUUGGCGUAAUGGUCAGGCGUCUCCCUCCUAAGGAGAAGACGGCGCGUUCGAGUCCCAUACGCAACG,≤ 0.5
6,GUUCCGUUGGCGUAAUGGUCACGGGUCUCCCUCCUAGGGAGAAGACUGCGGGUUCGAGUCCCGUACGGAACG,≤ 0.5
7,GUUCCGUUGGCGUAAUGGUCACGCGUCUCCCUCCUAAGGAGCAGACUACGGGUUCGAGUCCCGUACGGAACG,0.591
8,GUUCCGUUGGCGUAAUGGUCAUGCGUCUCCCUCCUAAGGAGAAGCCUGCGGGUUCGAGUCCCGUCCGGAACG,≤ 0.5
9,GUUCCGUUGGCGUAAUGGUCACGCGUCUCCCUCCUAAGGCGAAGACUCCGGGUUCGAGUCCCGUACGGAACG,0.719
10,GUUCCGUUGGCGUAAUGGUCAAGCGUCUCCCUCCUCAGGAGAAGACUGCGGGUUCGAGUCCCGUACGGUACG,≤ 0.5
11,GUUCCGUUGGCGUAAUGGUCAUGCGUCUCCCUCCUAAGGAGAAGACAGCGGGUUCGAGUCCUGUACGGAACG,0.643
12,GUUCCGUUGGCGUAAUGGUCACGGGUAUCCCUCCUAAGGAGAAAACUGCGGGUUCGAGUCCCGUACGGAACG,≤ 0.5
13,GUUCCGUUGGCGUAAUGGUCACGCGUCUCCCUCCUAAGGAGAAGACUGCGGGUUCGUGUCCCGUUCGGAACG,0.571
14,GUUCCGUUGGCGUAAUGGUCACGGGUCUCCCUCCUAAGGCGAAGACUGCGGGUUGGAGUCCCGUACGGAACG,≤ 0.5
15,GUUCCGUUGGCGUAAUGGUCACGGGUCUGCCUCCUAGGGAGAAGACUGCGGGUUCGAGUCCCGUAGGGAACG,≤ 0.5
16,GUUCCGUUGGCGUAAUGGUCACGCGUCUCCCUCCUAAGGAGAAGACUGCGGGUUCGAGUCCCGUCCGGAACG,0.957
17,GUUCCGUUGGCGUAAUGGUCAGGCGUCUACCUCCUAAGGAGAAGACUGCGGGUUGCAGUCCCGUACGGAACG,≤ 0.5
18,GUUCCGUUGGCGUAAUGGUCACGCGUCUCCCUCCUAAGGGGAAGACUGCGGGUUCGAGUCCCGUGCGGAACG,0.57
19,GUUCCGUUGGCGUAAUGGUCACGAGUCUCCCUCCUAAGGAGAAGACUGCGGGUUCAAGUCCUGUACGGACCG,0.588

row,Variant,yeast fitness
1,GUUCCGUUGGCGUAAUGGUCAGGCGUCUCCCUUCUAAGGAGAAGUCUGCGGGUUCGAGUCCCGUACGGAACG,≤ 0.5
2,GUUCCGUUGGCGUAAUGGUCAUGCGUCUCCCUCCUAAGGUGAAGACUGCGGGUUCGAGUCCCGUGCGGCACG,≤ 0.5
3,GUUCCGUUGGCGUAAUGGUCACGCGUCUCCCUCCUAAGGGGAAGACUGCGGGUUCGAGUCCGGUACGGAACG,0.864
4,GUUCCGUUGGCGUAAUGGUCACGCGUCUCCCUCCUAAGGGGAAGACUGCGGGUUCGAGUCCCGUACGGAACG,0.647
5,GUUCCGUUGGCGUAAUGGUCACGCGUCUCCCUCCUAAGGUGAAGACUGCGGGUUCGAGUCCCGUUCCGAACG,≤ 0.5
6,GUUCCGUUGGCGUAAUGGUCACGCGUCUCCCUCCUAAGGAGAAGACUGCGGGUUCGGGUCCCAUACGGAACG,0.558
7,GUUCCGUUGGCGUAAUGGUCACGGGUAUCCCUCCUAAGGAGAAGACUGCGCGUUCGAGUCUCGUACGGAACG,0.586
8,GUUCCGUUGGCGUAAUGGUCACGCGUCUCCCUCCUAAGGAGAAGCUUGCGGGUUCGAGUCCCGUACGGAACG,0.587
9,GUUCCGUUGGCGUAAUGGUCACGCGUCUCCCUCCUAAGGGGAAGACUGCGGGUUCGAGUGCCGUACGGAACG,≤ 0.5
10,GUUCCGUUGGCGUAAUGGUCACGCGUCUCCCUCCUAAGGAGAUGACUGCGGGUUCGAGUCCCGUACGGCACG,0.605
11,GUUCCGUUGGCGUAAUGGUCAUGCGUCUCCCUCCUAAGGAGAAGACUGCGGGUUCGAGUCCCGUAUGGAACG,0.622
12,GUUCCGUUGGCGUAAUGGUCAUGCGUCUCCCUCCUAAGGAGAUGACUGCGGGUUCGAGUCCCGUACGGAACG,0.584
13,GUUCCGUUGGCGUAAUGGUCACGCGUCUCCCUCCUAAGGAGACGACUGCGGGUUCGAGUCCCGUACGGAACG,0.816
14,GUUCCGUUGGCGUAAUGGUCACGCGUCUCCCUCCUAAGGAGAAGACUGCGGGUUCGAGUCCCGUACGGAUCG,1.12
15,GUUCCGUUGGCGUAAUGGUCACGCGUCUCCCUCCUAAGGAGCAGACUGCGGGUUCGAGUCCCGUACGGUACG,0.576
16,GUUCCGUUGGCGUAAUGGUCACGCGUCUCCCUCCUAGGGAGAAGCCUGCGGGUUCGAGUCCCGUACGGAACG,≤ 0.5
17,GUUCCGUUGGCGUAAUGGUCAUGCGUCUCCCUCCUAAGCAGAAGACUGCGGGUUCGAGUCCCGUACGGAACG,≤ 0.5
18,GUUCCGUUGGCGUAAUGGUCACGCGUCUCCCUCCUAAGGAGUAGACUGCGGGUUCGAGUCCCGUUCGGAACG,0.553
19,GUUCCGUUGGCGUAAUGGUCACGGGUCUCCCUCCUAAGGAGGAGACUGCGGGUUCGAGUCCCGUACGGAACG,0.585
